1 molecule from paper PMC9393037 (International Journal of Nanomedicine, 2022) can be followed below.

A short description of one data set: In vitro release study. In kind it is physicochemical. Conditions: PBS pH = 7.4 and pH = 5, 1% SDS, 37 ℃. In outline:
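Test compound-loaded micelles or free test compound were placed in a pre-soaked dialysis bag (MWCO 500) immersed in PBS containing 1% (w/v) SDS at pH 7.4 or pH 5. Bags were shaken at 200 rpm at 37 ℃. Outside medium was sampled at 0.5, 1, 2, 4, 6, 8, 12, 24 and 48 h and replaced with fresh PBS. Cumulative release was tracked.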

Data set [1] can be described thus: Pharmacokinetics after single i.v. administration to rats. In kind it is in vivo, Sprague Dawley rats. In outline:
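Male Sprague Dawley rats (7-9 weeks, 240-260 g), six per group, were fasted overnight. Each received one tail-vein dose of 2 mg/kg as free compound (saline with 30% propylene glycol) or micelles. Jugular blood was drawn into heparinised tubes at 0.03–8 h, and plasma was separated at 4 ℃. Samples were quantified by validated LC-ESI-MS/MS, and PK parameters were calculated; mean ± SD.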

The nature of data set [2]: Tissue distribution and targeting evaluation after i.v. administration to mice. In kind it is in vivo, ICR mice. To be noted: for Cmax: male, ICR, mouse, iv, 2.8 mg/kg. In outline: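 Male ICR mice (6-8 weeks, 27-28 g) received 2.8 mg/kg i.v. as free compound or micelles. Four mice were killed per time point (0.17, 0.5, 1, 2 h), and heart, liver, lung, kidney and brain were collected. Tissues were rinsed, weighed, homogenised in cold saline (1:2 w/v), centrifuged, and supernatants assayed by LC-MS/MS.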

Data set [3] has as its system MCAO mice. Briefly: MCAO model: behavioural tests. Format: in vivo, C57BL/6 mice. To be noted: i.v. for 7 days, seventh day after the operation. In outline: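 Male C57BL/6 mice (6-8 weeks, 24-26 g), four per group, were anaesthetised with 5% chloral hydrate i.p. The right CCA/ECA/ICA were exposed, and a monofilament was placed and removed after 1 h for reperfusion; sham mice had no monofilament. Dosing was i.v. for 7 days: free compound 3 mg/kg, micelles 1 or 3 mg/kg, edaravone 3 mg/kg. A blinded investigator scored Longa on days 1 and 7.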

The test system of data set [4] is MCAO mice. Put plainly: MCAO model: Nissl, TUNEL and LC3 immunofluorescence staining of brain sections. To be noted: i.v. for 7 days. Format: in vivo, C57BL/6 mice.
Setting [5] is: Sprague Dawley, rat, plasma, iv, 2 mg/kg.

What is called AUC(0-inf) is total exposure, with the tail of the curve extrapolated. In general, AUC(0-t) refers to exposure summed from dosing to a finite time, without extrapolation to infinity. A lower AUC(0-t) goes with less exposure. What is called MRT last is the average time that molecules of a dose stay in the body. One may read the clearance as the rate of elimination divided by the concentration. Lower therefore signals inefficient removal. The term Cmax denotes the peak of the concentration-time curve.

Turning to `O=C(/C=C/c1ccc(O)cc1)c1ccc(O)cc1O` [ISL, (e)-1-(2,4-dihydroxyphenyl)-3-(4-hydroxyphenyl) −2-propen-1-one], the figures for the cumulative release in the data set “In vitro release study” (in eight hours) and in the data set “In vitro release study” (within the first four hours) were roughly 90% and “More than 60%”, respectively. The molecule also displayed an AUC(0-inf) in data set [1] (setting [5]) of 373 ± 106 ng·h/mL. For the same molecule, the AUC(0-t) in data set [1] (setting [5]) worked out at 307 ± 92.5 ng·h/mL. The MRT last in data set [1] (setting [5]) came to 10.2 ± 1.8 min. In data set [1] (setting [5]), the clearance is 96.3 mL/min/kg. Also, the “detectability of ISL in plasma over time” value in data set [1] (rats, single i.v. 2 mg/kg) was “could not be detected after 2 hours”. The “CL (clearance rate)” value in data set [1] (rats, single i.v. 2 mg/kg, plasma ISL) stood at 96.3 ± 29 mL/min/kg. The Cmax in data set [2] (brain) came to 21.7 ± 3.45 ng/g; in data set [2] (heart), 69.2 ± 10.5 ng/g; in data set [2] (kidney) it was 713 ± 35 ng/g; in data set [2] (liver), 574 ± 137 ng/g; in data set [2] (lung) it was 179 ± 31.4 ng/g. The “detectability of ISL in tissues 1 h after administration” value in data set [2] (mice, i.v. 2.8 mg/kg, 1 h) is “could not be detected”. Besides, the AUC in data set [2] (mice, i.v. 2.8 mg/kg, Brain) turned out to be 8.34 ± 0.61 ng·h/g; in data set [2] (mice, i.v. 2.8 mg/kg, Heart), 18.66 ± 2.11 ng·h/g; in data set [2] (mice, i.v. 2.8 mg/kg, Kidney), 174.7 ± 9.70 ng·h/g; in data set [2] (mice, i.v. 2.8 mg/kg, Liver), 207.70 ± 28.50 ng·h/g; in data set [2] (mice, i.v. 2.8 mg/kg, Lung), 55.24 ± 6.28 ng·h/g. Also, in the data set with MCAO mice [3], the “neurological scores (Longa scores) compared with the MCAO model group” value was “significantly decreased”. The “Nissl staining of neurons (Nissl bodies)” value in the data set on MCAO mice [4] is listed as “not significantly different from that in the model group”. In the data set with MCAO mice [4], the “number of positive cells expressing the LC3 protein” value was “less than that in the model group and more than that in the ISL-M group”. Further, the “number of positive cells stained with the TUNEL” value with MCAO mice [4] is “less than that in the model group and more than that in the ISL-M group”.
